An excerpt weighted towards active compounds, which were near 1.1% of everything screened.
PDI turbidity – inhibitors of human PDI, primary screen, biochemical, turbidity, single point, plate reader. PDI insulin aggregation turbidity, A650, 90 min. inhibition, % at 10 µM. 350,000 compounds, 0.052% hits. Protein disulfide-isomerase (Homo sapiens), P07237. AID 588391, 2011;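 active = mean inhibition across replicates of 30% or more, whatever share of single replicates reach that level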
Rin1 Abl inh – inhibitors of Rin1-Abl protein binding, primary screen, biochemical, TR-FRET; Tyrosine-protein kinase ABL1 (Homo sapiens) + Ras and Rab interactor 1 (Homo sapiens), …; inhibition, % at 7.35 µM; 360,000 compounds, 0.4% hits; AID 588664, 2011; in the data active = inhibition above about 5%, passing the limit was not always enough
CAL PDZ FP-1 – CAL PDZ peptide-binding inhibitors, primary screen, biochemical, fluorescence polarization, Cer-tagged CAL PDZ, HTS | inhibition, % at 20 µM | AID 504414, 2011 | Golgi-associated PDZ and coiled-coil motif-containing protein (Homo sapiens), Q9HD26 | purified CAL PDZ, TMR-peptide fluorescence polarization, 1 h | 330,000 compounds, 0.02% hits;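 active = highest replicate inhibition of at least 40%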
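Read-out basis: mP drop reported as inhibition | Assay system: Tagged CAL PDZ protein CerCALP, purified | Benchmarks: Unlabelled peptide for full inhibition, DMSO wells as neutral | Schedule: 1 h incubation at room temperature before polarization reading | Buffer or medium: Sodium phosphate/NaCl buffer pH 7.4 with TCEP, IgG, Thesit | Doses: Single point, 20 µM | Measured by: Fluorescence polarization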
ERAP1 HTS inh – human ERAP1 aminopeptidase inhibitors, primary screen, biochemical, single point, plate reader | Endoplasmic reticulum aminopeptidase 1 (Homo sapiens), Q9NZ08 | inhibition, % at 10.7 µM | 340,000 compounds, 0.15% hits | recombinant ERAP1, Leu-AMC fluorescence, 60 min;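 active = mean replicate inhibition of at least 30%, or all replicates individually reaching that 30% level; inactive = mean below 30% and not every replicate reaching it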
Target sequence (Q9NZ08 whole entry, looked up): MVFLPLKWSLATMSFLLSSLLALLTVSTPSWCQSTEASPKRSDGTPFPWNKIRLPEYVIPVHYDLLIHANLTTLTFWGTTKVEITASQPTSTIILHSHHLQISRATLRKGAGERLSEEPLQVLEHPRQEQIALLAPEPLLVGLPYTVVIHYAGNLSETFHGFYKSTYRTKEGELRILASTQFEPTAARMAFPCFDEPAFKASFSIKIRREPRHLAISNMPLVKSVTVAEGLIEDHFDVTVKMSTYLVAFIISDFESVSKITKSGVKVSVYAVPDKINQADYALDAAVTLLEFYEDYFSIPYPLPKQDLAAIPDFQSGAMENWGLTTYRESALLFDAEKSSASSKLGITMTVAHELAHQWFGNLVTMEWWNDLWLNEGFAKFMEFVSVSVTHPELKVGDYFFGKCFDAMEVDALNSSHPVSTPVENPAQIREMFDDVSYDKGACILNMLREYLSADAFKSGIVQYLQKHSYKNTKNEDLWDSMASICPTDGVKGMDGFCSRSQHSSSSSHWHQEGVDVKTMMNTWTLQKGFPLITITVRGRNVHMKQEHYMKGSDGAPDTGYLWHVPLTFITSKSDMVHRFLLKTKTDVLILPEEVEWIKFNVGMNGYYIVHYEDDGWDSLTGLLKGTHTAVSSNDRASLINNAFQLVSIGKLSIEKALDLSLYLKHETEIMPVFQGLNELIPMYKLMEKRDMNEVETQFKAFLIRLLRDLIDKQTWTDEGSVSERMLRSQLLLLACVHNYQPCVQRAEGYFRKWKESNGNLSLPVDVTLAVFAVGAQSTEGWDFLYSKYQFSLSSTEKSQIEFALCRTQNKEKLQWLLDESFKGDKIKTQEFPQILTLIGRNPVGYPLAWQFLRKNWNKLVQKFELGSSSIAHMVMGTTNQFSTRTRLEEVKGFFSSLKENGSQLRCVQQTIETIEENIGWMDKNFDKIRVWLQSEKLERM
CAL PDZ FP-2 – untagged CAL PDZ binding inhibitors, primary screen, biochemical, fluorescence polarization, HTS; Golgi-associated PDZ and coiled-coil motif-containing protein (Homo sapiens), Q9HD26; purified CAL PDZ, TMR-peptide fluorescence polarization, 1 h; inhibition, % at 24.9 µM; AID 602252, 2012; 300,000 compounds, 0.92% hits;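 active = mean inhibition of at least 30% with at least half of replicates also reaching 30%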
ERp5 block – inhibitors of ERp5-driven insulin aggregation, primary screen, biochemical, turbidity, absorbance 650 nm, single point; inhibition, % at 9.99 µM; 90 min; Protein disulfide-isomerase A6 (Homo sapiens), Q15084; 350,000 compounds, 0.05% hits;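 active = mean replicate inhibition above about 25%, with every replicate also reaching it, limit read from the data, passing the limit was not always enough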
Hits are given with their value; . = inactive; / = no result shown; + = active, no number.

SMILES	PDI turbidity	Rin1 Abl inh	CAL PDZ FP-1	ERAP1 HTS inh	CAL PDZ FP-2	ERp5 block
CCC(C)NC(=S)Nc1ccc(C(=O)OC)cc1 (centres undefined)	.	.	.	.	.	.
CSc1nc(-c2ccccc2)[nH]c(=S)c1C(C)=O	.	.	.	/	.	/
c1ccc(CN2CCCC3(CCCN(Cc4nc(COc5ccccc5)no4)C3)C2)cc1 (centres undefined)	.	.	.	/	52	/
C[C@@H]1CCCCO[C@H](CN(C)C(=O)C2CCCCC2)[C@H](C)CN([C@H](C)CO)C(=O)c2cc(NS(=O)(=O)c3ccc(F)cc3)ccc2O1	/	/	/	.	/	.
O=C(NC(c1ccccc1)c1ccccc1)c1ccccc1	.	.	.	.	.	.
COc1ccc(CCNc2ccc([N+](=O)[O-])cn2)cc1	.	.	.	.	.	.
C[C@@H]1CN([C@@H](C)CO)C(=O)c2cc(NS(=O)(=O)c3cn(C)cn3)ccc2O[C@@H](C)CCCCO[C@H]1CN(C)C	/	/	/	.	/	.
O=C(OCC(=O)N1CCN(C(=O)c2ccco2)CC1)c1cncc(Br)c1	.	.	.	.	36	.
N/C(=N\OC(=O)Cc1ccccc1[N+](=O)[O-])c1cccnc1	.	.	/	.	77	.
C[C@@H]1CN([C@H](C)CO)C(=O)Cc2cc(NC(=O)CCCN(C)C)ccc2O[C@@H]1CN(C)S(=O)(=O)c1ccccc1	/	/	/	.	/	.
CO[C@@H]1CN(C)C(=O)c2ccc(NC(=O)NC(C)C)cc2OC[C@H](C)N(CCC(F)(F)F)C[C@H]1C	/	/	/	.	/	.
COc1ccc(C(=O)NNC(=O)CSc2nnc(-c3cccnc3)n2C)cc1	.	.	.	.	/	.
C[C@@H]1CN([C@H](C)CO)C(=O)c2cc(Br)cnc2O[C@H]1CN(C)C(=O)c1ccccn1	/	/	/	.	/	.
Clc1ccc2c(c1)-c1ccccc1C1=NCCN12	.	.	/	.	/	.
Cc1ccc(S(=O)(=O)NCCN(CCNS(=O)(=O)c2ccc(C)cc2)S(C)(=O)=O)cc1	.	.	.	/	52	/
O=C1C[C@@H](c2ccc(O[C@@H]3O[C@H](CO)[C@@H](O)[C@H](O)[C@H]3O)cc2)Oc2cc(O)ccc21	36	.	.	.	.	.
Cc1ccc(CNc2nc(N)c([N+](=O)[O-])c(NCCO)n2)cc1	.	.	.	.	62	.
CSc1nnc([C@H](Cc2c[nH]c3ccccc23)NC(=O)OC(C)(C)C)o1	.	.	.	.	.	.
Cc1ccc(C(=O)N/N=C\c2ccccn2)cn1	.	.	.	.	+	/
C#CCOCCOCCOCCNc1nc(N2CCN(C(=O)[C@H](CCC(=O)O)n3cc(C(N)CC(C)C)nn3)CC2)nc(N2CCN(C(=O)[C@H](Cc3cc4ccccc4[nH]3)n3cc(C(N)CC(C)C)nn3)CC2)n1 (some centres undefined)	36	.	.	/	.	/
C[C@@H]1CN([C@@H](C)CO)S(=O)(=O)c2ccc(C3=CCCCC3)cc2O[C@H]1CN(C)C(=O)CC1CC1	/	/	/	.	/	.
Cn1c(Cc2cccs2)n[nH]c1=S	.	.	.	/	38	/
O=C(/C=C/c1ccc(O)c(O)c1)O[C@@H]1C[C@](O)(C(=O)O)C[C@@H](O)[C@H]1O	.	.	.	.	.	.
O=S(=O)([O-])CCC[n+]1ccc(Oc2ccccc2)cc1	.	.	.	49.9	.	.
O=C(C[C@H]1C[C@H]2c3cc(NC(=O)NC4CCCC4)ccc3O[C@H]2[C@@H](CO)O1)NCc1cccnc1	/	/	/	.	/	.
SMILES	PDI turbidity	Rin1 Abl inh	CAL PDZ FP-1	ERAP1 HTS inh	CAL PDZ FP-2	ERp5 block
Cn1c(=O)c2sc3c(c2n(CC(=O)Nc2ccccc2)c1=O)COC(C)(C)C3	.	.	.	.	31.5	.
COc1ccc(C2=CSC3=C(C(=O)c4cccc(S(=O)(=O)N(C)C)c4)CCN23)cc1	.	.	/	/	96	/
CO[C@@H]1CN(C)C(=O)c2cc(NC(=O)Nc3c(C)noc3C)ccc2OC[C@H](C)N(CCC(F)(F)F)C[C@H]1C	/	/	/	.	/	.
CC[N+](C)(CC)CCC(c1ccccc1)C1CCCCC1 (centres undefined)	.	.	.	109	.	.
CC(=O)NC(Cc1c[nH]c2ccccc12)C(=O)OCC(=O)N1CCN(S(=O)(=O)c2ccc(Cl)cc2)CC1 (centres undefined)	32	.	.	.	.	.
CC1=C(C(=O)NCc2ccc(Cl)cc2)C2(CCC(C)CC2)OC1=O (centres undefined)	.	.	.	.	.	.
O=C(Cc1ccc(F)cc1)NC1CCCCCC1	.	.	.	.	.	.
O=C1C(=Cc2ccco2)CCCC1=Cc1ccco1	.	.	.	.	.	.
O=C(O)C(Cc1ccccc1)N1C(=O)/C(=C/C=C/c2ccco2)SC1=S (centres undefined)	.	.	.	.	.	.
CCn1ncc(Br)c1C(=O)Nc1cccc(F)c1	.	.	.	.	32.5	.
CC1CCCN(C(=O)c2ccc(COc3ccccc3Br)cc2)C1 (centres undefined)	.	.	.	/	39.7	/
CN(CCc1ccccc1)C(=O)c1ccc(NC(=O)Cc2ccc(NC(=O)C3CCCN(C(=O)c4ccccc4)C3)cc2)cc1 (centres undefined)	.	.	.	.	.	.
O=C(Nc1ccc(F)cc1)N1C[C@H]2[C@@H](c3ccccc31)[C@H](CO)N2C(=O)Cc1ccccn1	/	/	/	.	/	.
Cc1nc(CN2CCC(c3ccccc3)CC2)cc(=O)[nH]1	.	.	.	.	.	.

From PubChem BioAssay
